# Reference: ChEMBL document CHEMBL1909630, “Azaxanthene based selective glucocorticoid receptor modulators: design, synthesis, and pharmacological evaluation of (S)-4-(5-(1-((1,3,4-thiadiazol-2-yl)amino)-2-methyl-1-oxopropan-2-yl)-5H-chromeno[2,3-b]pyridin-2-yl)-2-fluoro-N,N-dimethylbenzamide (BMS-776532) and its methylene homologue …” (J Med Chem, 2011)
# Columns and labels:
# Rattus norvegicus [1] = test: Antiinflammatory activity in po dosed Freund's complete adjuvant-induced Lewis rat arthritis model assessed as reduction in paw swelling administered once daily for 21 days; assay type: functional; conditions: 504 h
# Summary of the method: (§1)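 Male Lewis rats were inoculated with Mycobacterium butyricum in incomplete Freund's adjuvant. Oral dosing was daily and preventative, running from day 0 to day 21. Onset and progression of arthritis were followed, and ED50 was estimated from the dose response.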
# [2] = Cmax in Sprague-Dawley rat at 10 mg/kg, po; assay type: ADME, organism-based; set-up: dose 10 mg/kg, route oral; conditions: in vivo
# Summary of the method: (§2)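 Male Sprague-Dawley rats received a single intravenous (1 mg/kg) or oral (10 or 50 mg/kg) dose. Plasma pharmacokinetic parameters were derived from these profiles.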
# [3] = Half life in Sprague-Dawley rat at 1 mg/kg, iv; assay type: ADME, organism-based; set-up: dose 1 mg/kg, route intravenous; conditions: in vivo; summary of the method: as §2
# Rattus norvegicus [4] = test: Antiinflammatory activity in Sprague-Dawley rat assessed as carrageenan-induced paw edema at 30 mg/kg, po administered as a single dose 2 hrs before carrageenan challenge measured 4 hrs post carrageenan challenge by plethysmometry relative to control
# Rattus norvegicus [5] = test: Antiinflammatory activity in po dosed Freund's complete adjuvant-induced Lewis rat arthritis model assessed as reduction in onset of arthritis; assay type: functional, organism-based; summary of the method: as §1
# [6] = Oral bioavailability in Sprague-Dawley rat at 50 mg/kg; assay type: ADME, organism-based; conditions: in vivo; summary of the method: as §2
# Progesterone receptor = target: T1, Progesterone receptor (Homo sapiens, UniProt P06401); test: Displacement of fluorescently labeled ligand from progesterone receptor by fluorescence polarization assay
# T1 sequence (P06401 whole entry): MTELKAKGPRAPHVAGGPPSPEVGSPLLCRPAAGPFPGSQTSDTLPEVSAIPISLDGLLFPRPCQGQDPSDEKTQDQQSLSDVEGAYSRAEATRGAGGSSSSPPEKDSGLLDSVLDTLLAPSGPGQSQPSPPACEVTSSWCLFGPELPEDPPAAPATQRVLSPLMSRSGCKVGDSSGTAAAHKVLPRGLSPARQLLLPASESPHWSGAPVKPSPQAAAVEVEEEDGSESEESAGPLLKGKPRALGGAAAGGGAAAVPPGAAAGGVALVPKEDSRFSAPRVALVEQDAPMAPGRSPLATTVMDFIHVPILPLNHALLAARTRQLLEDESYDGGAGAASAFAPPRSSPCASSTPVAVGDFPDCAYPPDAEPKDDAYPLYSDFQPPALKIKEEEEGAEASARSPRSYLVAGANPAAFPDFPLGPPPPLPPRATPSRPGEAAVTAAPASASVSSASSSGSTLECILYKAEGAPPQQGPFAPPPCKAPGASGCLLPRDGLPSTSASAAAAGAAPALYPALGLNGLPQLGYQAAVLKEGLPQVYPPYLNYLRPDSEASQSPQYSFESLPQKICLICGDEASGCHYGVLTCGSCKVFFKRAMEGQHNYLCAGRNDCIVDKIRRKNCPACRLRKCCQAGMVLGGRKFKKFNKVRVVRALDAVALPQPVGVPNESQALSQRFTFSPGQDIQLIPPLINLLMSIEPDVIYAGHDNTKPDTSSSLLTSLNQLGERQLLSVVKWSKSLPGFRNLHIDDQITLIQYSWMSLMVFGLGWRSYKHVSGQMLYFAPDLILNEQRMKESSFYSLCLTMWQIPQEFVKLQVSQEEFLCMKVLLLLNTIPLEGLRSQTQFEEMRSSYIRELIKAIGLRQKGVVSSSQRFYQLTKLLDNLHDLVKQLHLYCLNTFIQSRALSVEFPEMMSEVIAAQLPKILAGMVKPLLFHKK
# [7] = Cmax in Sprague-Dawley rat at 50 mg/kg, po; assay type: ADME, organism-based; set-up: dose 50 mg/kg, route oral; conditions: in vivo; summary of the method: as §2
# MG-63 = test: Induction of glutamine synthase expression in human MG63 cells after overnight incubation by spectrophotometry relative to prednisolone; assay type: cell-based
# SAOS-2 = test: Induction of alkaline phosphatase expression in human Saos2 cells after 3 days by spectrophotometry; assay type: cell-based; conditions: SAOS-2, 72 h
# [8] = Tmax in Sprague-Dawley rat at 10 mg/kg, po; assay type: ADME, organism-based; set-up: dose 10 mg/kg, route oral; conditions: in vivo; summary of the method: as §2
# Glucocorticoid receptor = target: T2, Glucocorticoid receptor (Homo sapiens, UniProt P04150); test: Displacement of GS-red from glucocorticoid receptor by fluorescence polarization assay
# T2 sequence (P04150 whole entry): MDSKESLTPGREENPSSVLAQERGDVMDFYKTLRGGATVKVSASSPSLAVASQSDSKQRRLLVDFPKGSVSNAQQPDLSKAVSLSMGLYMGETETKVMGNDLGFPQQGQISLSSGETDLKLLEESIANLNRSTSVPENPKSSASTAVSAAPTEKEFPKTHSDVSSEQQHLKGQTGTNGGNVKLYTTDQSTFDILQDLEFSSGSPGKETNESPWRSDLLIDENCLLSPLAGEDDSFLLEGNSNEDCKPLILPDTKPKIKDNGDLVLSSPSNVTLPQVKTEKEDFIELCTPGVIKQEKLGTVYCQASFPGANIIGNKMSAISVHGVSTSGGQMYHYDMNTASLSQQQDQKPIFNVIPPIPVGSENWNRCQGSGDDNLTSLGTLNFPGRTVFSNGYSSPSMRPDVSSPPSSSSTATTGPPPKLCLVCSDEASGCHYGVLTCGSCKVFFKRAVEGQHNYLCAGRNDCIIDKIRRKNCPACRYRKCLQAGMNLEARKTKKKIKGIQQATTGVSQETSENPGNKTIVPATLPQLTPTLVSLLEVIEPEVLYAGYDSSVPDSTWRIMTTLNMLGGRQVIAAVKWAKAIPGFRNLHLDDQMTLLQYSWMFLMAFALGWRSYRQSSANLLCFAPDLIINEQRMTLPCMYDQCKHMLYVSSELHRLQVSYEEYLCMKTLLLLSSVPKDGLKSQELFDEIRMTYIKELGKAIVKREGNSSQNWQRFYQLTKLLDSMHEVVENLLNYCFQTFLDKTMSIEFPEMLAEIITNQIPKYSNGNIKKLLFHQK
# [9] = AUC in Sprague-Dawley rat at 10 mg/kg, po; assay type: ADME, organism-based; set-up: dose 10 mg/kg, route oral; conditions: plasma; summary of the method: as §2
# [10] = Clearance in Sprague-Dawley rat at 1 mg/kg, iv; assay type: ADME, organism-based; set-up: dose 1 mg/kg, route intravenous; conditions: in vivo; summary of the method: as §2
Cmax [2],half-life [3],bioavailability [6],Ki (Progesterone receptor),Cmax [7],Tmax [8],Ki (Glucocorticoid receptor),AUC [9],clearance [10],Compound,ED50 (Rattus norvegicus [1]),"level, % of control at 30 mg/kg (Rattus norvegicus [4])",Activity (Rattus norvegicus [5]),Emax (MG-63),Emax (SAOS-2)
351 ng/mL,24 min,107%,1830 nM,3080 ng/mL,1 h,1.64 nM,904 ng·h/mL,34 mL/min/kg,CCN(C)C(=O)c1ccc(-c2ccc3c(n2)Oc2ccccc2[C@@H]3C(C)(C)C(=O)Nc2nncs2)cc1F,8 mg/kg,54%,Dose-dependent effect,53%,24%
285 ng/mL,36 min,119%,1530 nM,3210 ng/mL,1.3 h,1.94 nM,673 ng·h/mL,49.5 mL/min/kg,CN(C)C(=O)c1ccc(-c2ccc3c(n2)Oc2ccccc2[C@H]3C(C)(C)C(=O)Nc2nncs2)cc1F,17 mg/kg,42%,Dose-dependent effect,33%,13%
